In paper PMC8603004 (EFSA Journal, 2021):
Where “and” joins values, the source holds several entries; their conditions need not be identical. Equal entries are not always repeated.

Columns and labels:
[1] = Incubation of 14C‐3‐NOP in liver fractions; assay type: in vitro ADME; conditions: Sprague-Dawley, rat, liver cytosol
How it was run: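 14C-labelled test compound was incubated with or without NAD+ in liver S9, cytosol and microsomes from Sprague–Dawley rat, Wistar Han rat, Beagle dog and human. Aliquots were taken at several time points and the proteins precipitated. Supernatants were analysed by liquid scintillation counting and radio-HPLC, and half-life was derived from the time course.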

[2] = Mass balance with volatile trapping and tissue distribution study; assay type: in vivo, male Wistar rats
How it was run: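 Mass balance under OECD TG 417 in male Wistar rats given a single oral dose of 500 mg/kg bw 14C-labelled test compound. Rats were housed individually in air-tight glass metabolism cages. Volatiles were adsorbed in trapping solutions over 0–8 h and 8–24 h, and urine and faeces were collected over 0–24 h. Tissues, carcass and GI contents were taken at 24 h and results expressed as % of dose.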

[3] = ADME of 14C‐3‐NOP following single or multiple oral administration; assay type: in vivo, rat
[4] = single 50 mg/kg bw, males, 48 h
[5] = trial iii, 500 mg/kg bw, 1 h, females
[6] = trial iii, 500 mg/kg bw, 1 h, males

SMILES: O=[N+]([O-])OCCCO [3‐NOP, propan‐1,3‐diol‐mononitrate]
- half-life [1]: 42 min
- Radioactivity exhaled ([2]; 0 to 8 h post‐dose): 64.3%
- Dose recovered in faeces ([2]; 0 to 24 h): 1.2 % of the dose
- Dose recovered in urine ([2]; 0 to 24 h): 9.8 % of the dose
- Radioactivity exhaled ([2]; 8 to 24 h post‐dose): 13.0%
- Dose in the gastrointestinal tract content ([2]; 24 h): 0.5 % of the dose
- Dose remaining in the tissues and carcass ([2]; 24 h): 7.7 % of the dose
- Overall recovery of radioactivity ([2]; 24 h): 99.3%
- Dose recovered from the volatile traps (almost all as 14CO2) ([2]; 24 h after single oral 500 mg/kg bw): 77.4 % of the dose
- Mean concentration of radioactive compounds in blood ([2]; 24 h post‐dose): 48.7 μg 3‐NOP‐eq/g
- Radioactivity concentration in adrenal glands ([2]; 24 h post‐dose): 159.3 μg 3‐NOP‐eq/g
- Radioactivity concentration in brain ([2]; 24 h post‐dose): 24.8 μg 3‐NOP‐eq/g
- Radioactivity concentration in fat ([2]; 24 h post‐dose): 58.9 μg 3‐NOP‐eq/g
- Radioactivity concentration in kidney ([2]; 24 h post‐dose): 118.4 μg 3‐NOP‐eq/g
- Radioactivity concentration in liver ([2]; 24 h post‐dose): 184.5 μg 3‐NOP‐eq/g
- Radioactivity concentration in muscle ([2]; 24 h post‐dose): 42.4 μg 3‐NOP‐eq/g
- Parent compound in the stomach and caecum ([3]; 500 mg/kg, 1 h, females): 70 % of administered dose
- Parent compound in the stomach and caecum ([3]; 500 mg/kg, 1 h, males): 83 % of administered dose
- Parent compound in the liver ([3]; 500 mg/kg, 1 h, two values given, sexes not named): 3.5 % of TRR
- Total mean recovery of administered radioactivity ([3]; single 50 mg/kg bw, females): 91.1%
- Urinary excretion, mean ([3]; single 50 mg/kg bw, females): 4.8%
- Mean radioactivity in plasma 48 h after dosing ([3]; single 50 mg/kg bw, females, 50 mg/kg): 4.2 μg 3‐NOP‐eq/mL and 4.22 μg 3‐NOP‐eq/mL
- Total mean recovery of administered radioactivity ([3]; single 50 mg/kg bw, males): 95.9%
- Urinary excretion, mean ([3]; single 50 mg/kg bw, males): 6.3%
- Administered radioactivity recovered in expired air ([3]; single 50 mg/kg bw, males and females): about 80%
- Mean concentration of TR in adrenals [3, 4]: 19.5 μg 3‐NOP‐eq/g
- Mean concentration of TR in bone marrow [3, 4]: 14.3 μg 3‐NOP‐eq/g
- Mean concentration of TR in kidneys [3, 4]: 10.9 μg 3‐NOP‐eq/g
- Mean concentration of TR in liver [3, 4]: 12.6 μg 3‐NOP‐eq/g
- Mean radioactivity in plasma 48 h after dosing ([3]; single 50 mg/kg bw, males, 50 mg/kg): 7.0 μg 3‐NOP‐eq/mL and 7.03 μg 3‐NOP‐eq/mL
- Administered radioactivity recovered in expired air ([3]; single 500 mg/kg bw, females): 61.7%
- Total mean recovery of administered radioactivity ([3]; single 500 mg/kg bw, females): 85.3%
- Urinary excretion, mean ([3]; single 500 mg/kg bw, females): 13.1%
- Mean radioactivity in plasma 48 h after dosing ([3]; single 500 mg/kg bw, females, 500 mg/kg): 34.5 μg 3‐NOP‐eq/mL and 34.47 μg 3‐NOP‐eq/mL
- Administered radioactivity recovered in expired air ([3]; single 500 mg/kg bw, males): 73.5%
- Total mean recovery of administered radioactivity ([3]; single 500 mg/kg bw, males): 93.2%
- Urinary excretion, mean ([3]; single 500 mg/kg bw, males): 11.3%
- Mean radioactivity in plasma 48 h after dosing ([3]; single 500 mg/kg bw, males, 500 mg/kg): 51.9 μg 3‐NOP‐eq/mL and 51.92 μg 3‐NOP‐eq/mL
- Mean concentration of TR in plasma ([3]; trial iii, 500 mg/kg bw, 15 min, females): 477 μg 3‐NOP‐eq/mL
- Mean concentration of TR in plasma ([3]; trial iii, 500 mg/kg bw, 15 min, males): 396 μg 3‐NOP‐eq/mL
- Mean concentration of TR in plasma ([3]; trial iii, 500 mg/kg bw, 45 min, females): 629 μg 3‐NOP‐eq/mL
- Mean concentration of TR in plasma ([3]; trial iii, 500 mg/kg bw, 45 min, males): 512 μg 3‐NOP‐eq/mL
- Mean concentration of TR in plasma [3, 5]: 583 μg 3‐NOP‐eq/mL
- TR in kidneys [3, 5]: 865 μg 3‐NOP‐eq/g
- TR in liver [3, 5]: 622 μg 3‐NOP‐eq/g
- Mean TR in kidneys [3, 6]: 636 μg 3‐NOP‐eq/g
- Mean TR in liver [3, 6]: 655 μg 3‐NOP‐eq/g
- Mean TR in lungs [3, 6]: 494 μg 3‐NOP‐eq/g
- Mean TR in pancreas [3, 6]: 471 μg 3‐NOP‐eq/g
- Mean concentration of TR in plasma [3, 6]: 467 μg 3‐NOP‐eq/mL
- Time of TR max in plasma ([3]; trial iii, 500 mg/kg bw, all animals): 45 min
